In PubChem BioAssay AID651572 (The Scripps Research Institute Molecular Screening Center, 2012):
Out of some 360,000 compounds screened, about 950 (0.26%) were called active. The full list was thinned out, with actives kept by preference. Unmarked numbers belong to inactive results.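 The calls were made as follows: active = inhibition above a per-plate limit, mean inhibition of low control wells plus 3 SD (cut at about 25% in these data); inactive = the rest.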

The compounds below were run against ADP-ribosylation factor GTPase-activating protein 1 (Rattus norvegicus) (UniProt Q62848) (assay: inhibitors of rat ARFGAP1 GAP activity, primary screen, biochemical, fluorescence polarization, GDP tracer (AID 651572;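 also: 0% = DMSO wells with enzyme and 100% = wells lacking Arfgap1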)). Settings: Arfgap1-stimulated ARF1 GTP hydrolysis, GDP FP detection; at 16.5 µM; active compounds read high.
ADP-ribosylation factor GTPase-activating protein 1 (Rattus norvegicus), sequence (Q62848 1-136 limits assumed): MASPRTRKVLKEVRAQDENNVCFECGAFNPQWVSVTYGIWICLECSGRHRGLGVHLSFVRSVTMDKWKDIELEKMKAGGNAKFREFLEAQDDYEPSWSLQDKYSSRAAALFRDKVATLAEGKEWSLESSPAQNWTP
Procedure, shortened: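 Material – truncated rat Arfgap1 GAP domain · Buffer or medium – HEPES-based buffer, pH 7.5 · Reagent – human ARF1(Δ1-17)-GTP substrate · Dosing – 16.5 µM single point, 1.26% DMSO · Schedule – GTP hydrolysis reaction 2 h at 25 °C · Technique – GDP detection by fluorescence polarization · Benchmarks – No-Arfgap1 wells (100%) versus DMSO full-reaction wells (0%) · Repeats – single replicate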
Work on `CCOc1ccccc1C(=O)N1CCC[C@@H]1C(=O)N1CCC[C@H]1C(=O)NCc1ccccc1` yielded an inhibition of 2.51%. `Nc1[nH]c(C(=O)c2ccc(Br)cc2)c(-c2ccc3c(c2)OCO3)c1C(=O)NCCc1c[nH]c2ccccc12` gave an inhibition of 15.2%. With `Oc1cccc2ccc(/C=C/c3ccc(Br)s3)nc12` the inhibition was 9.22%. `COc1ccc(-c2cc3nc(NCCOc4ccccc4)ccn3n2)cc1` showed an inhibition of 22.7%. `COc1cccc(CNc2nc(NCc3cccs3)nc3ccsc23)c1` was tested, and the inhibition was 2.65%. `COc1ccc(C(CNC(=O)c2ccc(S(=O)(=O)Nc3ccccc3C)cc2)N2CCOCC2)cc1` (stereo unspecified) was tested, and the inhibition was -2.87%. For `COC(=O)[C@]12C[C@H](CC(=O)NCc3ccc(OC)c(OC)c3)C(=O)N(Cc3ccccc3)C1=C[C@H](C(C)C)O[C@@H]2C1CC1`, the inhibition was 1.55%. In the case of `N#Cc1cccc(C(=O)NCC2CCN(C(=O)C(=O)c3cc4ccccc4o3)CC2)c1`, the inhibition is reported as 8.35%. With `O=C(CCc1ccccc1)Nc1ncc([N+](=O)[O-])s1` the inhibition was 29% (active). With `Nc1ncnc2c1ncn2[C@@H]1O[C@H](C(=O)N[C@@H](CCc2ccccc2)C(=O)NCC(=O)N2CCOCC2)[C@@H](O)[C@H]1O` the inhibition was -17.3%. `COc1ccc(NC(=O)c2ccc(C#CC(C)(C)O)cc2)cc1` was tested, and the inhibition was -7.91%. Compound `O=C(O)CCn1c(SCc2cc(=O)n3ccccc3n2)nc2ccsc2c1=O` has an inhibition of 9.88%. In the case of `c1ccc(-c2cc(-c3nnc4sc(-c5ccccn5)nn34)[nH]n2)cc1`, the inhibition is reported as 37.4% (active). With `CCOC(=O)Cn1c2c(n(-c3ccc(F)cc3)c1=O)C=C(c1ccccc1)[C@@H](C)C(C(=O)N(C)C1CCCCC1)=C2` the inhibition was -3.57%. `Cc1noc(C)c1NC(=O)Nc1ccc2c(c1)C(=O)N([C@H](C)CO)C[C@H](C)[C@H](CN(C)Cc1ccncc1)OCCCC[C@@H](C)O2` gave an inhibition of 7.37%. `NC(c1csc(NC(=O)Nc2cccc(C(F)(F)F)c2)n1)C1CCCCC1` (stereo unspecified) was tested, and the inhibition was 10.7%. In the case of `CCOC(=O)C1CCN(C(c2cc3cc(C)cc(C)c3[nH]c2=O)c2nnnn2C2CCCCC2)CC1` (stereo unspecified), the inhibition is reported as 38.1% (active). In the case of `COC(=O)[C@]12C[C@H](CC(=O)NCCCCc3ccccc3)C(=O)N(Cc3ccc4c(c3)OCO4)C1=C[C@H](C(C)(C)C)O[C@@H]2C`, the inhibition is reported as 2.49%. `O=C1Nc2ccccc2C1=NN=Cc1ccco1` was tested, and the inhibition was 18.3%. Compound `CCOC(=O)C1=C(C(=O)OCC)C2N(Cc3ccc(C#N)cc3)c3ccccc3[C@@]23C[C@@H](C(=O)OC)N(S(=O)(=O)c2ccc(F)cc2)C3=N1` (stereo partly specified) has an inhibition of 6.03%. `COc1ccc(-n2nc3c(N4CCC(C(=O)NCc5ccccc5)CC4)nnc(C)c3c2C)cc1` was tested, and the inhibition was 26.9% (active). `OC(c1ccccc1)(c1ccccc1)C1CCN(CCCOc2ccc(-c3ccsc3)cc2)CC1` showed an inhibition of 15.6%. `Nc1ccn([C@@H]2O[C@H](C(=O)N[C@H]3CCCCNC3=O)[C@@H](O)[C@H]2O)c(=O)n1` gave an inhibition of -7.26%. `Cc1cc(Br)cn2c(Cc3ccccc3C(F)(F)F)c(-c3ccc(C#N)cc3)nc12` was tested, and the inhibition was -8.18%. `COc1cccc(CC(=O)N2CCN(C(=O)C(=O)c3cccc(C(F)(F)F)c3)CC2)c1` showed an inhibition of -7.68%. For `COC(=O)C1=C(C)N(Cc2ccccc2C(F)(F)F)C(=NCc2ccc(C(F)(F)F)cc2)NC1c1ccc(F)cc1` (stereo unspecified), the inhibition was 16.5%. `Cc1cc2c(nc1C)CCCN2C` showed an inhibition of -0.08%. `O=S(=O)(c1cccs1)N1CCCc2nc(-c3ccc(Br)cc3)ccc21` showed an inhibition of -3.29%. With `C=CC[C@]12C[C@@]3(O[C@H](c4ccc(C(F)(F)F)cc4)N=C3C[C@H](c3ccc(OC)cc3)[C@H]1C)N(C1CCN(Cc3ccccc3)CC1)C2=O` the inhibition was 4.67%. In the case of `CC(C)[C@@H](C)/C=C/[C@@H](C)[C@H]1CC[C@@H]2[C@]1(C)CCC1[C@]23C=C[C@]2(C[C@@H](O)CC[C@]12C)N(c1ccc([N+](=O)[O-])cn1)O3` (stereo partly specified), the inhibition is reported as 2.09%. `C[C@H](O)[C@@H]1C(=O)N2CCc3c([nH]c4c(-c5ccc6c(c5)OCO6)cccc34)[C@@H]2C[C@@H]1N(C)C(=O)c1ccco1` showed an inhibition of 1.71%. `O=C(O)Cn1cnc2c(NCc3ccccc3)ncnc21` gave an inhibition of -10.7%. With `C#CCN([C@@H](C)C(=O)OCC)S(=O)(=O)c1ccc(Br)cc1F` the inhibition was -5.91%. For `COC(=O)c1cc2c(c3c4ccccc4n(S(=O)(=O)c4cccc(C)c4)c13)C(=O)N(Cc1ccccc1)C2`, the inhibition was 46.8% (active). Compound `O=C(N[C@H](C(=O)N1CCC[C@H]1C(=O)NCCc1ccccc1Cl)c1ccccc1)c1ccccc1` has an inhibition of 0.74%. `COc1ccc(C(CNC(=O)c2cccc(S(=O)(=O)Nc3ccccc3Cl)c2)N2CCOCC2)cc1` (stereo unspecified) was tested, and the inhibition was 27% (active). For `CCOc1ccc(C(=O)Nc2cccc(SC)c2)cc1`, the inhibition was 2.92%. With `Cc1cc(NCCc2c[nH]c3ccccc23)ccc1Oc1cccnc1` the inhibition was 4.98%. Work on `COc1ccc(NC(=S)NCc2cccs2)c(OC)c1` yielded an inhibition of 7.24%. In the case of `O=C(Nc1cccc(-c2nc3ccccc3[nH]2)c1)c1ccc(C(=O)Nc2cccc(-c3nc4ccccc4[nH]3)c2)cc1`, the inhibition is reported as 47.5% (active). With `CN(CC(=O)Nc1cccc(F)c1)C(=O)CC1CCCC1` the inhibition was -2.56%. In the case of `CCc1c(-c2ccccc2OC)ncn1CCc1ccccc1OC`, the inhibition is reported as 2.34%. With `COC(=O)[C@]12C[C@H](CC(=O)N3CCN(C(=O)C4CC4)CC3)C(=O)N(Cc3ccc4c(c3)OCO4)C1=C[C@H](C(C)(C)C)O[C@@H]2C` the inhibition was 11.2%. With `COC(=O)[C@]12C[C@H](CC(=O)NCCc3ccccc3OC)C(=O)N(Cc3ccccc3)C1=C[C@H](C(C)C)O[C@@H]2C1CC1` the inhibition was -5.59%. In the case of `COc1ccc(-c2ccc3c(n2)CCCN3S(=O)(=O)c2ccc(C)cc2)cc1`, the inhibition is reported as -4.31%. For `CCN1C(=O)N[C@@H]2C[C@H](C(=O)N3CCCC3)[C@H](C)[C@H](c3ccccc3)C[C@@H]21`, the inhibition was -0.64%. Compound `CC(C)CNc1cccc2c1S(=O)(=O)N[C@H](C)CO2` has an inhibition of 1.59%. In the case of `COc1ccc(NC(=O)CSc2nc(N)c(-c3ccccc3)c(=O)[nH]2)cc1`, the inhibition is reported as 5.45%. `O=C(C(=O)N1CCC(CNC(=O)c2cccnc2Cl)CC1)c1cccs1` showed an inhibition of 12.7%. In the case of `Cc1ccc(NC(=O)c2ccc(Oc3ncccn3)cc2)cc1`, the inhibition is reported as 25.6% (active). In the case of `CC(=O)c1ccc(S(=O)(=O)NCC2CCN(C(=O)C(=O)c3cccs3)CC2)cc1`, the inhibition is reported as 0.05%. With `COc1ccc(NC(=O)c2ccccc2CC[N+](=O)[O-])cc1` the inhibition was -2.01%. `CC(C)C[C@H](NC(=O)CC1CCCC1)C(=O)N1CCC[C@H]1C(=O)NCc1ccccc1` was tested, and the inhibition was 2.12%. For `Cc1nc(NC(=O)C(C)(C)C)sc1[N+](=O)[O-]`, the inhibition was -3.35%. `CN1CCCCC(NC(=O)C(C)(C)C)C1=O` (stereo unspecified) was tested, and the inhibition was -2.4%. `COC(=O)C1=C(C)N(Cc2ccc(C(F)(F)F)cc2)C(=NCc2ccc(C(F)(F)F)cc2)NC1c1cccc(Cl)c1` (stereo unspecified) gave an inhibition of 9.23%. With `S=C(NCc1cccs1)Nc1ccc(Cl)cc1` the inhibition was 28.2% (active). In the case of `COC(=O)[C@H](CC(C)C)NS(=O)(=O)c1c(F)cccc1F`, the inhibition is reported as 4.12%. For `COC(=O)Cc1nnn2c1[C@H](C)[C@H](c1ccccc1[N+](=O)[O-])OCC2`, the inhibition was 4.46%. `COC(=O)Cc1nnn2c1[C@H](C)[C@@H](OC)c1cc(Br)ccc1-2` showed an inhibition of -3.05%. `CC(C)(C)n1nc(C2CC2)c(Br)c1NC(=O)c1ccccc1F` gave an inhibition of -8.2%. Work on `COc1ccccc1-c1ccc([C@@H]2C[C@H]3[C@H](CON3C)CN2S(=O)(=O)c2cc(Cl)cc(Cl)c2)cc1` yielded an inhibition of 5.63%. With `Cc1ccc2nc(-c3ccc(CN4CCC(n5cc(-c6ccccc6)[nH]c5=O)CC4)cc3)c(-c3ccccc3)nc2c1` the inhibition was 8.03%. `COC(=O)c1c(-c2ccc(OC)cc2)c2c(c3c4cc(OC)ccc4n(S(=O)(=O)c4ccc(F)cc4)c13)C(=O)N(C)C2` was tested, and the inhibition was -3.49%. In the case of `CC(=O)C1=C(C)N(Cc2ccccc2)C(=S)NC1c1cccc(Br)c1` (stereo unspecified), the inhibition is reported as 20.9%. `COC(=O)C1=C(C)N(Cc2ccccc2C(F)(F)F)C(=NCc2ccc(OC)cc2)NC1c1cccc(C(F)(F)F)c1` (stereo unspecified) gave an inhibition of 10.9%. `COc1ccc(C(N)c2csc(NC(=O)Nc3cccc(C(F)(F)F)c3)n2)cc1` (stereo unspecified) was tested, and the inhibition was 26.1% (active). For `CCCCCCCCN1C(=O)[C@@H](CC(=O)NCc2ccccc2)C[C@@]2(C(=O)OC)C1=C[C@H](C(C)(C)C)O[C@@H]2C`, the inhibition was 1.82%. For `CC1(C)Cc2nc3sc4c(SCC(=O)NC(c5ccccc5)c5ccccc5)ncnc4c3cc2CO1`, the inhibition was -6.88%. `Cc1cc(OC(=O)NCCc2ccc(F)cc2)ccc1F` gave an inhibition of 17%. With `Cn1c(=O)[nH]c(=O)c2c1nc(N1CCN(CCO)CC1)n2CCSc1nc2ccccc2s1` the inhibition was 38.1% (active). Work on `CN(C)C(=O)N1CCN(C(=O)[C@@H](Cc2ccccc2)NC(=O)[C@H]2O[C@@H](n3ccc(N)nc3=O)[C@H](O)[C@@H]2O)CC1` yielded an inhibition of 5.01%. With `COC(=O)C1=C(C)N(Cc2cccc(C(F)(F)F)c2)C(=NCc2cccc(C(F)(F)F)c2)NC1c1ccccc1C(F)(F)F` (stereo unspecified) the inhibition was 18.5%. For `COC(=O)[C@]12C[C@H](CC(=O)NCCC(C)C)C(=O)N(CCc3ccc(OC)c(OC)c3)C1=C[C@H](C(C)(C)C)O[C@@H]2C`, the inhibition was 6.73%. `Cc1ccc(-n2ncc3c(=O)n(-c4ccc(C)c(C)c4)c(-c4ccco4)nc32)cc1` gave an inhibition of -1.3%. In the case of `CCOC(=O)CNC(=O)N(C)[C@H]1C[C@H]2c3[nH]c4c(-c5ccc6c(c5)OCO6)cccc4c3CCN2C(=O)[C@H]1[C@H](C)O`, the inhibition is reported as -1.05%.
